A selection: hits, their analogues and other compounds. The true share with any hit is near 1.3%.
Diaph act CS = counter-screen for diaphorase-based assays: diaphorase activators and chemical reducers; Diaphorase/resazurin coupled assay, resorufin fluorescence, 16 min; active compounds read high; 1 = vehicle wells, 0 = NADH-free wells; activation factor at 20 µM; 190,000 tested, 0.005% active; AID 1229;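 active means diaphorase activity raised at least twofold by the compound at 20 µM; inactive means activation factor below 2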
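Test system: Clostridium kluyveri diaphorase, purified enzyme. Buffer or medium: 50 mM HEPES pH 7.4 buffer plus MgCl2 and Tween 20. Also added: 0.114 mM NADH and 0.1 mM resazurin, final amounts. Dosing: compound 20 µM once, DMSO 1%. Schedule: 16 min enzyme reaction, ambient temperature. Detection: fluorescence of resorufin, 544 nm excitation, 590 nm emission.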
Diaphorase inh = diaphorase inhibition or chemical oxidation counter-screen. diaphorase resazurin-to-resorufin fluorescence, NADH, 16 min; bacterial (C. kluyveri) enzyme, not human. inhibition, % at 20 µM. 190,000 tested, 0.69% active. AID 1217;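 active means primary screen inhibition at 20 µM above a set limit, cut at about 50% in these data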;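 further: plate controls were DMSO with full reaction for no effect and wells lacking NADH for full effect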
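Test system: diaphorase enzyme from Clostridium kluyveri; amount: diaphorase at 0.14 U/mL in enzyme working solution; detection: fluorescence of resorufin formed from resazurin, Ex 544/Em 590 nm; times: reaction incubation of 16 min at room temperature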
HKDC1 inhibitor = HKDC1 (human) hexokinase inhibition; recombinant HKDC1, G6PDH/diaphorase resazurin coupled fluorescence; inhibition, % at 20 µM; 340,000 tested, 0.16% active;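 active means inhibition above about 35% when tested at 20 µM, limit read from the data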;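 further: plate controls were DMSO wells with enzyme for no effect and DMSO wells lacking enzyme for full effect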
Target sequence (Q2TB90 whole entry, looked up): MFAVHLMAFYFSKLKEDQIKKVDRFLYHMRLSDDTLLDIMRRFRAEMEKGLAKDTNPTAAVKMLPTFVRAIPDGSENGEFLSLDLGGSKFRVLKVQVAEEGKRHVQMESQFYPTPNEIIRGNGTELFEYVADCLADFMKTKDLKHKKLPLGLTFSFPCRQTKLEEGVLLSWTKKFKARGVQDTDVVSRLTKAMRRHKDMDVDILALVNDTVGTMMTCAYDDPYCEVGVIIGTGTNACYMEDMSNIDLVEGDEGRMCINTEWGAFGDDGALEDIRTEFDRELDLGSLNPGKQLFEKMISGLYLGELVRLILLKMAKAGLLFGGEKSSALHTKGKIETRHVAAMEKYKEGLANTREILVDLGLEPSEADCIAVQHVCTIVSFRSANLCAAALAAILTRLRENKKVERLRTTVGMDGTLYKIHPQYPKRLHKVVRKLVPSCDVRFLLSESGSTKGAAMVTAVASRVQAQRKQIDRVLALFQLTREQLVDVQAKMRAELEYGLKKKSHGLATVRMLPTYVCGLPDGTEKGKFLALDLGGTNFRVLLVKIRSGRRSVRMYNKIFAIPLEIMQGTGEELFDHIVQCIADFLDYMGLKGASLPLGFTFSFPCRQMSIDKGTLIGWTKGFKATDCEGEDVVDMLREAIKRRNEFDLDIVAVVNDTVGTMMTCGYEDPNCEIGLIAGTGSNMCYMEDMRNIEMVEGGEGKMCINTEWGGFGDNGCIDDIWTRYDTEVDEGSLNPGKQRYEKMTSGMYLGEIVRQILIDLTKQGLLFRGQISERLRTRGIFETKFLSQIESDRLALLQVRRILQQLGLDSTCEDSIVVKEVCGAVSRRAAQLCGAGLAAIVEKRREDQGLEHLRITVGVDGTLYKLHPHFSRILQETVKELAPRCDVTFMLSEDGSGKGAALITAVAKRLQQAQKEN
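test system = in-house recombinant HK5 (HKDC1) enzyme | amount = HKDC1 at 5 µg/mL | control set = DMSO-enzyme wells negative, buffer-substituted wells positive | compound = one dose of 20 µM, 1% DMSO | schedule = reaction time 90 min, room temperature, protected from light | technique = resorufin fluorescence at 613 nm | reagent = glucose with 1 mM ATP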
PfG6PD inh = PfG6PD (Plasmodium falciparum) enzyme inhibition. AID 504690. inhibition, % at 20 µM. 350,000 tested, 0.78% active. PfGluPho enzyme, NADPH resazurin-diaphorase fluorescence;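 active means inhibition reaching at least a set limit at 20 µM in the primary screen, cut at about 59% in these data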;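 further: 0% = DMSO wells with substrate and 100% = DMSO wells lacking glucose-6-phosphate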
G6PDH CS = L. mesenteroides G6PDH inhibition counter-screen | Purified L. mesenteroides G6PDH, diaphorase/resazurin coupled fluorescence, 45 min | inhibition, % at 5 µM | 200,000 tested, 0.12% active; in the data active means inhibition above about 50%
PfG6PD confirm = confirmation of Plasmodium falciparum G6PD inhibitors; shares compounds with PfG6PD inh; recombinant PfGluPho, NADPH-diaphorase-resazurin fluorescence; inhibition, % at 20 µM; 2,400 tested, 34% active; AID 504753;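 active means inhibition of at least 50% at 20 µM in any single replicate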;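 further: 0% = DMSO with substrate and 100% = DMSO lacking glucose-6-phosphate substrate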
Diaphorase 10uM = inhibits diaphorase or oxidizes, flagging false PfG6PD hits | shares compounds with PfG6PD inh | diaphorase-coupled resazurin reduction, fluorescence, NADPH 10 uM | inhibition, % at 20 µM | 820 tested, 39% active;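 active means average inhibition reaching 50% or more with the compound at 20 µM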;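 further: resorufin red fluorescence formed as diaphorase reduces resazurin using NADPH; 0% = DMSO with enzyme and 100% = DMSO without enzyme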
Diaph ctr 30uM = diaphorase inhibition or oxidation at 30 uM NADPH. 820 tested, 29% active. Diaphorase/resazurin coupled assay, resorufin fluorescence. shares compounds with PfG6PD inh. inhibition, % at 20 µM;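 active means inhibition averaging 50% or more, tested at 20 µM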;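 further: 0% = DMSO with enzyme and 100% = DMSO wells lacking diaphorase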
An asterisk follows results filed as active; · = not tested or not shown.

SMILES	Diaph act CS	Diaphorase inh	HKDC1 inhibitor	PfG6PD inh	G6PDH CS	PfG6PD confirm	others
CCN(CC(=O)Nc1c(F)cccc1F)C(=O)COc1ccc2c(c1)CCC2	·	·	3	-5	·	·
COc1cc(CNc2ccc(O)cc2)cc(Br)c1OCc1ccccc1F	0.6	38	14	60*	-17	16
CC1(OC(=O)CCc2ccccc2)C(=O)C=C2C=C(c3ccc(C#N)cc3)N(C(CO)CO)C=C2C1=O (stereo not drawn)	·	·	22	65*	·	23
CC(=O)Nc1ccc(NS(=O)(=O)c2ccc3[nH]c(=O)[nH]c3c2)cc1	0.9	9	-4	-10	10	·
Nc1c(C(=O)N2CCOCC2)sc(=S)n1-c1ccccc1	0.9	7	-7	59*	-25	9
COCCn1c(NC(=S)NC(=O)C23CC4CC(CC(C4)C2)C3)cc(=O)[nH]c1=O	·	·	6	16	·	·
COc1cccc(C(C(=O)NCc2ccccc2)N(C(=O)c2csnn2)C2CC2)c1 (stereo not drawn)	·	·	-7	11	·	·
Fc1ccccc1/C=N/n1cc(-c2ccccc2)[nH]c1=S	·	·	-3	48	·	·
COc1ccc(NC(=O)c2nc3ccccc3s2)cc1	1.1	-6	1	79*	-2	16
Cc1nc(NC(=O)C2CCCC2)sc1Cc1ccc2c(c1)OCO2	0.9	14	3	12	4	·
CCOC(=O)C(=CNc1ccc(N2CCCCC2)c(S(=O)(=O)Nc2ccccc2OC)c1)C(=O)OCC	·	·	-6	65*	·	24
Cc1ccc(Cl)cc1NC(=O)c1cc2ccccc2cc1O	·	·	-2	61*	·	4
N#Cc1cc(-c2ccccc2)nn1-c1ccccc1	0.6	38	31	80*	-26	34
CC(=NNC(=S)N1CC2CCC(CC2)C1)c1ccccn1	·	·	·	22	·	·
C[C@@H]1CN([C@@H](C)CO)C(=O)c2cc(C#CC3CCCCC3)cnc2O[C@@H]1CN(C)S(=O)(=O)c1ccc(F)cc1	·	·	·	66*	·	10
COC(=O)C1=CN(c2ccc(F)cc2)C=C(C(=O)OC)C1c1ccc(O)cc1	·	·	2	8	·	·
N#Cc1ccccc1NC(=O)COC(=O)CCc1ccccc1	·	·	-1	-1	·	·
Cn1c(SCCC#N)nnc1-c1ccc(F)cc1	0.9	9	·	·	4	·
[O-]/[N+](=C/c1ccc(F)cc1)c1ccccc1	0.9	13	-5	44	3	·
Cc1ccc(NC(=O)c2cccc(S(=O)(=O)Nc3c(C)n(C)n(-c4ccccc4)c3=O)c2)cc1C	·	·	-3	-6	·	·
C#CCOCCOCCOCCNc1nc(N2CCN(C(=O)CCCCCCCCCCNC(=O)[C@H](CCCCN)n3cc(CCO)nn3)CC2)nc(N2CCN(C(=O)CCCCCCCCCCNC(=O)[C@@H]([C@H](C)O)n3cc(C)nn3)CC2)n1	·	·	0	66*	·	29
COCC(C)n1c(C)cc(C(=O)CSc2nc(C)c(C)c(C)n2)c1C (stereo not drawn)	·	·	-2	60*	·	-12
O=C(CSc1ccc(-c2ccccn2)nn1)c1ccccc1	1	-1	-11	1	2	·
COc1ccccc1-c1ccc(Nc2ccc(C(=O)N3CCOCC3)cc2)nn1	0.9	9	8	-19	4	·
CC(=O)N1C[C@H]2CON(C)[C@H]2C[C@H]1c1cccc(-c2ccc(C#N)cc2)c1	·	·	·	0	·	·
SMILES	Diaph act CS	Diaphorase inh	HKDC1 inhibitor	PfG6PD inh	G6PDH CS	PfG6PD confirm	others
O=C1N/C(=N\c2ccccn2)SC1Cc1ccccc1Cl (stereo not drawn)	·	·	-4	-12	·	·
O=C(Nc1ccc([N+](=O)[O-])cc1Cl)c1cc(Cl)ccc1O	·	·	5	94*	·	51*	Diaphorase 10uM=41;Diaph ctr 30uM=31
CCCCn1c(N)c(N(CC(C)C)C(=O)C2CCN(S(=O)(=O)c3ccc(C)c(C)c3)CC2)c(=O)[nH]c1=O	·	·	1	-10	·	·
Cc1ccc(C)c2[nH]c(=O)c(CCNC(=O)c3cc4ccccc4o3)cc12	0.8	25	2	10	-21	·
O=C(COC(=O)c1cccc2c1C(=O)c1ccccc1C2=O)NC1CCCCC1	0.8	24	11	-18	-20	·
Cc1cc(S(=O)(=O)ON2C(=O)c3ccccc3C2=O)ccc1F	·	·	4	65*	·	6
Cc1ccc(-n2sc3cc(F)ccc3c2=O)c(C)c1	·	·	·	124*	·	104*	Diaphorase 10uM=5;Diaph ctr 30uM=8
COc1ccc2c(c1)C(=O)N(c1ccccc1)C(=O)C2	1.1	-15	-2	-13	13	·
Cc1cc(/C=N/NC(=O)c2ccncc2)c(C)n1-c1ccccc1	0.9	13	0	8	-5	·
CC1Oc2cc3oc4c(O)c(O)ccc4c(=O)c3c(O)c2C1(C)C (stereo not drawn)	·	·	13	10	·	·
CC1(C)Cc2c(c(N3CCOCC3)nc3sc(C(=O)Nc4ccccc4)c(N)c23)CO1	·	·	-2	56	·	·
O=C(NCc1ccco1)c1cccnc1-c1nc2ccccc2s1	0.9	7	8	60*	-12	25
Cc1ccccc1C(=O)NCCCNC(=O)c1ccccc1C	·	·	-4	-6	·	·
Cc1cccc(C(=O)Nc2ccc(C(=O)c3ccccc3)cc2)c1	·	·	0	63*	·	6
C=CCn1c(=O)/c(=C/c2ccc(Cl)cc2)s/c1=C(\C#N)c1nnc2n1CCCCC2	·	·	20	14	·	·
O=C(Nc1nnc(S(=O)(=O)N2CCOCC2)s1)c1ccc(F)cc1	·	·	-5	86*	·	56*	Diaphorase 10uM=30;Diaph ctr 30uM=45
Cc1c(C(=O)Nc2ccc3c(c2)OCO3)oc2ccccc12	·	·	0	61*	·	-3
COCCn1nnnc1C(c1cc2cc(OC)c(OC)cc2[nH]c1=O)N1CCN(c2ccc(O)cc2)CC1 (stereo not drawn)	·	·	6	65*	33	56*	Diaphorase 10uM=7;Diaph ctr 30uM=-3
Cc1ccc(/C=N/NC(=O)c2c(-c3ccccc3)noc2C)o1	0.9	13	4	36	9	·
COc1ccc(-c2nc3ccccc3[nH]2)cc1	1	4	-10	61*	1	15
O=C(CC1CC2CCC1C2)N1CCN(S(=O)(=O)c2ccc(F)cc2)CC1 (stereo not drawn)	·	·	·	9	·	·
Cc1ccc(C(C)C)c(OCCNCCc2ccccc2)c1	·	·	-5	19	·	·
O=C(CSc1nnc2c(n1)[nH]c1ccccc12)Nc1ccc2c(c1)OCO2	0.9	12	-5	64*	-3	0
